Our source for the inhibition, Activity and IC50 values is ChEMBL document CHEMBL3774362, “Design, synthesis, and evaluation of 2-piperidone derivatives for the inhibition of β-amyloid aggregation and inflammation mediated neurotoxicity” (Bioorg Med Chem, 2016).

Broadly, the inhibition is the drop in the measured response relative to a control, in per cent. Broadly, the IC50 is the point on the concentration scale where inhibition reaches its midpoint.

Active and inactive are the calls of the source. The calls are words filed in the database; no cut-off is given here.

Series [1] addresses Amyloid-beta precursor protein (Homo sapiens) (UniProt P05067). In words: Inhibition of Amyloid beta (1 to 42) (unknown origin) self aggregation at 20 uM for 24 hrs by Thioflavin T-based fluorometric assay. The procedure, abridged: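 Aβ1–42 was HFIP-pretreated and dissolved in DMSO to a 200 μM stock. It was mixed with compound in PBS pH 7.4, compound final 20 μM. Incubation was 24 h at room temperature with shaking. 5 μM ThT in 50 mM glycine–NaOH pH 8.5 was then added. Fluorescence was read at ex 435 nm / em 490 nm. Mean ± SD of three independent measurements, each in duplicate.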

In series [2] the test system is BV-2. In words: Neuroprotective activity in mouse BV2 cells assessed as inhibition of LPS-stimulated TNFalpha production preincubated for 3 hrs followed by LPS treatment for 12 hrs by ELISA. Format: functional, cell-based. A digest of the protocol:
(§1)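 BV-2 microglia were seeded 2 × 10^4 cells/well and pretreated 3 h with compound at 0.0016, 0.008, 0.04, 0.2 and 1 μmol/L. They were then stimulated with LPS (1 μg/mL) for 12 h. Clarified supernatants were assayed by ELISA for the named cytokine.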
On the technique in general: In an ELISA, binding on a coated surface is turned into a signal by an enzyme label.

In series [3] the test system is BV-2. In words: Neuroprotective activity in mouse BV2 cells assessed as inhibition of LPS-stimulated IL-1beta production preincubated for 3 hrs followed by LPS treatment for 12 hrs by ELISA. It counts as functional, cell-based. A digest of the protocol:
as §1

Series [4] deals with BV-2. In words: Neuroprotective activity in mouse BV2 cells assessed as inhibition of LPS-stimulated IL6 production preincubated for 3 hrs followed by LPS treatment for 12 hrs by ELISA. It counts as functional, cell-based. A digest of the protocol:
as §1

Series [5] is described as follows: Cytotoxicity against mouse BV2 cells assessed as cell viability at 5 uM by MTT assay. Format: cell-based. The conditions noted are these: bv-2, 5 µM. The procedure, abridged:
(§2)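 BV-2 murine microglia kept in DMEM-H with 10% FBS at 37 °C, 5% CO2. Cells seeded 1 × 10^4 cells/well and cultured 24 h. Compound then added at 0.008, 0.04, 0.2, 1 and 5 μmol/L, with or without LPS. Viability read by MTT as absorbance at 490 nm.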
(In general: Formazan colour is commonly taken as a measure of viable cells.)

Series [6] has as its target Amyloid-beta precursor protein (Homo sapiens) (UniProt P05067). In words: Inhibition of Amyloid beta (1 to 42 residues) (unknown origin) assessed as no fibril formation at 50 uM after 4 days by atomic force microscopic analysis. A digest of the protocol: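 Aβ1–42 was pretreated with HFIP and taken up in DMSO. It was incubated in PBS pH 7.4 for 4 days at 30 °C, with or without compound. Final concentrations were 25 μM peptide and 50 μM compound. 10 μL aliquots were deposited on mica for 10 min, rinsed with water and dried under nitrogen. Samples were imaged by tapping-mode AFM.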

Series [7] has the same target. As to the kind of experiment: Inhibition of Amyloid beta (1 to 42) (unknown origin) self aggregation for 24 hrs by Thioflavin T-based fluorometric assay.
The nature of series [8]: Cytotoxicity against mouse BV2 cells assessed as cell viability at 0.008 to 5 umol/L by MTT assay in presence of LPS. It counts as cell-based. Particulars: bv-2. A digest of the protocol:
as §2

Series [9] relates to SH-SY5Y. As to the kind of experiment: Neuroprotective activity against LPS-induced toxicity in human SH-SY5Y cells assessed as cell viability using compound-conditioned media from LPS-stimulated BV2 cells at 5 uM by MTT assay. It counts as functional. A digest of the protocol:
(§3)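 BV-2 cells were seeded 2 × 10^4/well and pretreated 3 h with compound at 0.2, 1 and 5 μM. They were then stimulated 12 h with LPS 1 μg/mL, and the supernatant was clarified as conditioned medium. SH-SY5Y cells were seeded 5 × 10^3/well, grown 24 h and serum-starved overnight, then exposed to the conditioned medium. Viability was read by MTT at 490 nm. Mean ± SD of three independent experiments.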

Series [10] deals with SH-SY5Y. In words: Neuroprotective activity against LPS-stimulated toxicity in human SH-SY5Y cells using compound-conditioned media from LPS-stimulated BV2 cells by MTT assay. Format: functional, cell-based. The procedure, abridged:
as §3

Series [11] has as its target Myeloid differentiation primary response protein MyD88 (Homo sapiens) (UniProt Q99836). As to the kind of experiment: Inhibition of Flag-tagged MyD88-HA-tagged MyD88 (unknown origin) homodimerization transfected in HEK293 cells after 7 hrs by Co-immunoprecipitation assay. It counts as cell-based. A digest of the protocol: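 HEK293 cells were seeded at 9 × 10^5/well and transfected with Flag-MyD88 and HA-MyD88 plasmids. Compound was added 7 h after transfection at 10 and 40 μM. Cells were harvested 24 h post-transfection and lysed in RIPA. Lysates were precleared with protein A/G beads and immunoprecipitated with anti-HA on A/G beads at 4 °C. Captured Flag-MyD88 was detected by western blot.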

Series [12] has as its system SH-SY5Y. In words: Cytotoxicity against human SH-SY5Y cells at 5 uM by MTT assay. It counts as cell-based. The procedure, abridged: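 SH-SY5Y (DMEM/F-12, 10% FBS, 37 °C, 5% CO2) seeded 1 × 10^4 cells/well, grown 24 h, then exposed to compound at 0.04, 0.2, 1 and 5 μmol/L for 24 h. MTT added for a further 4 h; absorbance read at 490 nm. Mean ± SD of three independent experiments.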

Sequence of Amyloid-beta precursor protein (Homo sapiens) (P05067 whole entry, the tested form may be a part): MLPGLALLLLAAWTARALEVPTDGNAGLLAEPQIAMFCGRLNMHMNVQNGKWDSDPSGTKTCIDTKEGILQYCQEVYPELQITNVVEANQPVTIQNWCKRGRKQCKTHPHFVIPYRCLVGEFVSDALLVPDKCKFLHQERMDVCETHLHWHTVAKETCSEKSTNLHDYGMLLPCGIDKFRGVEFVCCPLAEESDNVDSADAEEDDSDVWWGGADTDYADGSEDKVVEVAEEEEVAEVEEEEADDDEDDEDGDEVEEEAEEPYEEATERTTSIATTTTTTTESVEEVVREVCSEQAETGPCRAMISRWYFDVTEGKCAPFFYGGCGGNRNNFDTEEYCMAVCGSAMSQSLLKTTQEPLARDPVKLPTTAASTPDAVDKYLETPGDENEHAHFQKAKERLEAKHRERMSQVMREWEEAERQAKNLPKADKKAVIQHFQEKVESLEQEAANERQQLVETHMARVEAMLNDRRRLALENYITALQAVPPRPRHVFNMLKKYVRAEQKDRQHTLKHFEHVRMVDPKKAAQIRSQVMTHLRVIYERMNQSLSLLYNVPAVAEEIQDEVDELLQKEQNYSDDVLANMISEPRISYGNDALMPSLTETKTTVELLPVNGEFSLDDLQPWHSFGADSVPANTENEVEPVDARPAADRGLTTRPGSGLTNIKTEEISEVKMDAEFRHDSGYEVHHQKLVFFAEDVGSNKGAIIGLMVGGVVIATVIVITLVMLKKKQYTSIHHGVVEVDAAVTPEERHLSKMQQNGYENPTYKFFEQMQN
Sequence of Myeloid differentiation primary response protein MyD88 (Homo sapiens) (Q99836 whole entry): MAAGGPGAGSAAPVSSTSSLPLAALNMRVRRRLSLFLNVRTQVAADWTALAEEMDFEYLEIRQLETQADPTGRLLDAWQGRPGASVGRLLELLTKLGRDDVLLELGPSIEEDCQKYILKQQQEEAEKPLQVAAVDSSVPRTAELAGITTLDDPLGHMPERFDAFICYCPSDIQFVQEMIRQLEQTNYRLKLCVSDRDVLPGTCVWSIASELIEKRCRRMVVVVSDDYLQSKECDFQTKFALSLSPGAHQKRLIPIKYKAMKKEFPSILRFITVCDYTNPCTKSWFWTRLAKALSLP

With `Cc1ccc([C@@H]2CC(=O)N(Cc3ccccc3)[C@H](c3ccc(O)cc3)[C@H]2[N+](=O)[O-])cc1` (racemic), the inhibition in series [1] was found to be 44.1%.

`Cc1ccc(CN2C(=O)C[C@@H](c3ccccc3Cl)[C@H]([N+](=O)[O-])[C@H]2c2ccc(O)cc2)cc1` (racemic) came in with an inhibition in series [1] of 46.1%.

On to `COC(=O)c1ccc(CN2C(=O)C[C@@H](c3ccccc3Cl)[C@H]([N+](=O)[O-])[C@H]2c2ccc(O)cc2)cc1` (racemic), for which the Activity entry with BV-2 [2], in the series with BV-2 [3] and in the series on BV-2 [4] was “Dose-dependent effect” each time. For the same compound, the IC50 with BV-2 [2] was determined as 0.09 µM; in the series with BV-2 [3], 3.49 µM; in the series on BV-2 [4] it was 0.08 µM. The same compound returned an inhibition in series [1] of 33.1%.

Take `COc1cc(OC)cc([C@@H]2CC(=O)N(Cc3cccnc3)[C@H](c3ccc(O)cc3)[C@H]2[N+](=O)[O-])c1` (racemic): the inhibition in [1] is 54%.

As for `COc1cc(OC)cc([C@@H]2CC(=O)N(Cc3ccc(OC)c(OC)c3)[C@H](c3ccc(O)cc3)[C@H]2[N+](=O)[O-])c1` (racemic), the Activity entry in [5] is “Non-toxic”; in the series on BV-2 [2], “Dose-dependent effect”; with BV-2 [3], “Dose-dependent effect”; in the series with BV-2 [4], “Dose-dependent effect”; in [8], “Non-toxic”; in the series on SH-SY5Y [9] it was 82.92%. Moreover, the results for the Activity result with SH-SY5Y [10] and in the series with SH-SY5Y [12] were “Dose-dependent effect” and “Non-toxic”, respectively. Besides, the inhibition result in series [6] was “Active”. Besides, the IC50 in the series on BV-2 [2] was 0.08 µM; in the series on BV-2 [3] it was 0.21 µM; with BV-2 [4] it was 0.03 µM. Moreover, the results for the inhibition in series [1], in [7] and in [11] were 59.1%, “Dose-dependent effect” and “Dose-dependent effect”, respectively.

In turn, `O=C1C[C@@H](c2ccccc2Cl)[C@H]([N+](=O)[O-])[C@@H](c2ccc(O)cc2)N1Cc1ccccc1` (racemic) returned an inhibition in series [1] of 11.2%.

As to `COc1ccc(CN2C(=O)C[C@@H](c3ccccc3Cl)[C@H]([N+](=O)[O-])[C@H]2c2ccc(O)cc2)cc1` (racemic), the inhibition in series [1] was 28.7%.

With `COc1cccc(CN2C(=O)C[C@@H](c3ccccc3)[C@H]([N+](=O)[O-])[C@H]2c2ccc(O)cc2)c1` (racemic), the inhibition in series [1] stood at 51.7%.

Consider `O=C1C[C@@H](c2ccccc2)[C@H]([N+](=O)[O-])[C@@H](c2ccc(O)cc2)N1Cc1cccnc1` (racemic), for which the inhibition in [1] was 43.3%; in series [7] it was “Dose-dependent effect”.

As for `COc1ccc(CN2C(=O)C[C@@H](c3ccccc3)[C@H]([N+](=O)[O-])[C@H]2c2ccc(O)cc2)cc1OC` (racemic), the inhibition in series [1] was found to be 49.2%.

Compound `COc1ccc(CN2C(=O)C[C@@H](c3ccccc3)[C@H]([N+](=O)[O-])[C@H]2c2ccc(O)cc2)cc1` (racemic) had an inhibition in [1] of 46.1%.

In [1], `Cc1ccc(CN2C(=O)C[C@@H](c3ccccc3)[C@H]([N+](=O)[O-])[C@H]2c2ccc(O)cc2)cc1` (racemic) displayed an inhibition of 39.9%.

On to `COC(=O)c1ccc(CN2C(=O)C[C@@H](c3ccccc3)[C@H]([N+](=O)[O-])[C@H]2c2ccc(O)cc2)cc1` (racemic), for which, in series [1], the inhibition is 36.3%.

In [1], `COc1cccc(CN2C(=O)C[C@@H](c3ccccc3Cl)[C@H]([N+](=O)[O-])[C@H]2c2ccc(O)cc2)c1` (racemic) displayed an inhibition of 50%.

`COc1ccc(CN2C(=O)C[C@@H](c3ccc(C)cc3)[C@H]([N+](=O)[O-])[C@H]2c2ccc(O)cc2)cc1` (racemic) returned an inhibition in series [1] of 30.6%.

In [1], `Cc1ccc(CN2C(=O)C[C@@H](c3ccc(C)cc3)[C@H]([N+](=O)[O-])[C@H]2c2ccc(O)cc2)cc1` (racemic) registered an inhibition of 42.1%.

Consider `COc1cccc(CN2C(=O)C[C@@H](c3cc(OC)cc(OC)c3)[C@H]([N+](=O)[O-])[C@H]2c2ccc(O)cc2)c1` (racemic), for which the Activity entry in the series on BV-2 [2], in the series on BV-2 [3] and with BV-2 [4] was “Dose-dependent effect” throughout. For the same compound, the IC50 with BV-2 [2] came out at 0.02 µM; with BV-2 [3] it was 0.85 µM; with BV-2 [4] it was 0.17 µM. In series [1], this compound returned an inhibition of 56.9%.

With `COc1cc(OC)cc([C@@H]2CC(=O)N(Cc3ccccc3)[C@H](c3ccc(O)cc3)[C@H]2[N+](=O)[O-])c1` (racemic), the inhibition in series [1] was 55%.

In turn, `O=C1C[C@@H](c2ccccc2)[C@H]([N+](=O)[O-])[C@@H](c2ccc(O)cc2)N1Cc1ccccc1` (racemic) displayed an inhibition in series [1] of 43.6%.

`O=C1C[C@@H](c2ccccc2Cl)[C@H]([N+](=O)[O-])[C@@H](c2ccc(O)cc2)N1Cc1cccnc1` (racemic) displayed an inhibition in [1] of 41.6%.

For `COc1cc([C@@H]2[C@@H]([N+](=O)[O-])[C@H](c3ccccc3Cl)CC(=O)N2Cc2ccccc2)ccc1O` (racemic), the inhibition in series [1] came to 11.8%.

With `O=C1C[C@@H](c2ccccc2)[C@H]([N+](=O)[O-])[C@@H](c2ccc(O)cc2)N1Cc1ccc(F)cc1` (racemic), in series [1], the inhibition was 6.39%.

The compound `COc1cccc(CN2C(=O)C[C@@H](c3ccc(C)cc3)[C@H]([N+](=O)[O-])[C@H]2c2ccc(O)cc2)c1` (racemic) displayed an inhibition in series [1] of 48.9%.
